Compound activity (PubChem)
Only some compounds are listed: those with a hit (about 3.1% of all), similar ones and a draw of the others.
Tb hexokinase: T. brucei hexokinase 1 inhibition | recombinant TbHK1, G6PDH-coupled NADH A340 | inhibition, % at 10 µM | hit rate 0.11% among 220,000;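 active = inhibition of 50% or more in the single-dose primary screen; inactive = inhibition below 50%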
HSP90 inh: blocks HSP90-mediated luciferase refolding in reticulocyte lysate. Rabbit reticulocyte lysate, luciferase refolding luminescence, 3 h. AID 1789. inhibition, % at 5.6 µM. hit rate 0.91% among 290,000;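 active = inhibition above the screen-wide mean plus 3 SD, computed separately per campaign, cut at about 16% in these data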;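 also: 0% = DMSO wells and 100% = 60 µM geldanamycin wells; inhibitors lower the luminescence because luciferase stays unfolded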
HKDC1 inhibitor: inhibitors of human hexokinase HKDC1 | inhibition, % at 20 µM | recombinant HKDC1, G6PDH/diaphorase resazurin coupled fluorescence | Q2TB90 | hit rate 0.16% among 340,000;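 active = inhibition above about 35% when tested at 20 µM, limit read from the data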;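 also: plate controls were DMSO wells with enzyme for no effect and DMSO wells lacking enzyme for full effect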
Target sequence (Q2TB90 whole entry, looked up): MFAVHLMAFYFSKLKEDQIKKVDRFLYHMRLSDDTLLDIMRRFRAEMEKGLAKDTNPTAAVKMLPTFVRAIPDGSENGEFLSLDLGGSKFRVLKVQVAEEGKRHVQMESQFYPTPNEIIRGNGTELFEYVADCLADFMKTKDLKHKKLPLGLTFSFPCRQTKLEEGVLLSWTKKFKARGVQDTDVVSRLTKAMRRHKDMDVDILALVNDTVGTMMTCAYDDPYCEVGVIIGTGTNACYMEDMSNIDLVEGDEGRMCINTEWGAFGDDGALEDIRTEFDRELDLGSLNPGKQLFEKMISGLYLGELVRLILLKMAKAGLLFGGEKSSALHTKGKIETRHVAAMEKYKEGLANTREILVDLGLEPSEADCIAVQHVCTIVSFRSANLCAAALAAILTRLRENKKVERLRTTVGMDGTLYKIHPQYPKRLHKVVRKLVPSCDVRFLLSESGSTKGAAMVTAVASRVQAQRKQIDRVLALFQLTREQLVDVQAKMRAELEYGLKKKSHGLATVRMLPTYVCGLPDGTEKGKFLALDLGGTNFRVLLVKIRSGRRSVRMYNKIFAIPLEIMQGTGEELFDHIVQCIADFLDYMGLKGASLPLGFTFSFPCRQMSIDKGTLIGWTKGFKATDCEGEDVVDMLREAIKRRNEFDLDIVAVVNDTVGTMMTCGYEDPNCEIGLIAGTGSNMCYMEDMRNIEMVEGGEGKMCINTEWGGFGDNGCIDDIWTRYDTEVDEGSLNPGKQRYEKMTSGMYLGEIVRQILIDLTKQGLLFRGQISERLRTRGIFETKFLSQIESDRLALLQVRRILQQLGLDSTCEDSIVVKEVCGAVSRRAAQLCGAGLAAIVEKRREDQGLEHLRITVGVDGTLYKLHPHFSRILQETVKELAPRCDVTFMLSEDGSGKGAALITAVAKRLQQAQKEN
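test system = in-house recombinant HK5 (HKDC1) enzyme | amount = HKDC1 at 5 µg/mL | control set = DMSO-enzyme wells negative, buffer-substituted wells positive | compound = one dose of 20 µM, 1% DMSO | schedule = reaction time 90 min, room temperature, protected from light | technique = resorufin fluorescence at 613 nm | reagent = glucose with 1 mM ATP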
Hsp70 activator: Hsp70 transcriptional activation, primary screen; HeLa Hsp70 promoter luciferase reporter, luminescence; scaled: vehicle 0, proteasome-inhibitor control 100%; activation, % at 10 µM; hit rate 0.04% among 200,000; AID 1203;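 active = activation above the mean across all tested compounds plus 3 SD, cutoff set per campaign, cut at about 5.5% in these data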;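 also: 100% = MG132 at 30 µM as the positive control and 0% = DMSO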
HSF1 inh: HSF1 inhibition. NIH3T3-HGL HSE-luciferase, MG132-induced, luminescence 8 h; hits give low values. activity change, negative = inhibition, % at 7.5 µM (by protocol). hit rate 0.77% among 300,000. AID 2098;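 active = more than half of replicate wells show activity change below -50%, luminescence cut by over half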;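 also: luciferase reports HSF-1 transcriptional activity via heat shock element; 0% = median of DMSO wells and -100% = zero luminescence signal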
HSF-1 act: increases HSF-1 driven luciferase reporter signal. NIH3T3-HGL HSF-1 luciferase reporter, MG132, 8 h; 100% = twice DMSO control signal. activation, % at 9 µM. hit rate 1.7% among 300,000. AID 504408;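 active = mean replicate activation of at least 50% with a set share of replicates each reaching 50%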;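 also: 0% = median of the neutral control wells and 100% = twice that signal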
* marks the source's active call; other numbers are inactive results; / = not tested or not shown.

SMILES	Tb hexokinase	HSP90 inh	HKDC1 inhibitor	Hsp70 activator	HSF1 inh	HSF-1 act
COc1cccc(NC(=O)CSc2nnnn2C2CCCCC2)c1	/	-3.6	1.3	/	1.2	11.0
CCn1cc(C(=O)NN)c(=O)c2cc(F)c(NC3CCCCC3)cc21	/	0.7	11.8	/	19.1	66.4*
COCCn1c(SCC(=O)Nc2ccc3c(c2)OCCO3)nc2c(c1=O)SC(C)C2 (centres undefined)	-7.5	-3.6	0.7	0.0	/	/
CCN(CC)S(=O)(=O)c1cc(NC(=O)Cn2ncc(Cl)c(Cl)c2=O)ccc1C	15.8	5.1	12.0	/	81.2	120.5*
Cn1c(N)c(C#N)c2c(c1=S)COC(C)(C)C2	-14.3	-0.2	1.8	-0.5	-0.4	22.0
CC(C)(C)OC(=O)N1CSC[C@H]1C(=O)NC[C@H](CC(=O)O)c1ccc(Cl)cc1	/	-2.4	-3.3	/	38.9	81.9*
Cc1ccccc1NC(=O)CSc1nc(Nc2ccccc2)nc(N2CCOCC2)n1	0.7	-2.6	0.1	-0.3	33.3	73.9*
Cc1oc(-c2cccc(Cl)c2)nc1CS(=O)(=O)CC(=O)NC1CC1	/	-1.3	1.3	/	24.5	57.1*
Cc1cc2c(cc1S(=O)(=O)N1CCN(c3ccc(Cl)cc3)CC1)OCCN2C	/	-1.6	3.7	/	5.2	2.8
COc1ccc(/C=N/NC(=O)c2cnccn2)cc1O	-48.6	-2.2	10.4	0.1	4.1	5.6
CSc1ncccc1C(=O)Nc1ccccc1N1CCOCC1	/	/	-5.6	/	/	/
C[C@H](CO)N1C[C@H](C)[C@@H](CN(C)Cc2ccccc2)Oc2c(NS(=O)(=O)c3cn(C)cn3)cccc2C1=O	/	/	0.8	/	/	/
COc1cccc(NC(=O)C(OC(=O)/C=C/c2ccc3c(c2)OCO3)c2ccccc2)c1 (centres undefined)	-18.2	8.6	2.0	-0.2	17.1	54.2*
COc1ccc(CNS(=O)(=O)c2c(C(=O)N3CCCCCC3)c(C)n(C)c2C)cc1	/	-7.9	1.0	/	2.4	9.0
O=S1(=O)C=C(Sc2nc3ccccc3s2)c2ccccc21	0.0	7.3	4.3	3.1	-87.3*	-86.8
CCN(CC)c1ccc(CNc2nc3ccccc3n2CCN2CCOCC2)cc1	-4.8	4.2	-5.5	-0.2	-59.8*	-71.9
Cc1ccc2nc(SCC(=O)Nc3cccc(S(=O)(=O)NC4=NCCCCC4)c3)[nH]c2c1	-6.3	-6.2	-2.8	/	53.5	111.5*
CNC(=O)/C(C#N)=C/c1ccc(-c2ccc(OC)cc2[N+](=O)[O-])o1	-21.7	2.5	6.4	0.0	-89.3*	-90.8
CC(C)CC(=O)Nc1ccc(N2CCOCC2)cc1	-2.6	5.7	-8.5	-0.3	46.2	98.2*
COc1cc(OC)c(C#N)c(S(=O)(=O)Cc2ccccc2)c1	-1.5	-2.3	-1.7	-0.4	-1.6	0.9
C/C(=N\Nc1ccccn1)c1ccc(S(=O)(=O)NCc2ccco2)cc1	-25.2	-3.9	4.5	-0.3	14.5	9.0
Cn1cnnc1SC1c2cccc3cccc(c23)C1NS(=O)(=O)c1ccc(Cl)cc1 (centres undefined)	38.3	0.3	-2.0	-0.1	3.2	12.6
COc1ccccc1C(=O)O/N=C(\N)c1ccccc1Cl	31.1	-7.3	2.2	0.1	23.9	69.6*
COc1ccccc1N1CCN(/N=C\c2ccc(C)o2)CC1	-4.0	-1.9	-3.8	-0.1	30.8	63.2*
C[C@H](CO)N1C[C@H](C)[C@@H](CN(C)S(=O)(=O)c2cn(C)cn2)Oc2c(NS(=O)(=O)c3cn(C)cn3)cccc2C1=O	/	/	-1.7	/	/	/
SMILES	Tb hexokinase	HSP90 inh	HKDC1 inhibitor	Hsp70 activator	HSF1 inh	HSF-1 act
O=C(C#Cc1ccccc1)c1cccc([N+](=O)[O-])c1	6.1	4.7	37.0*	-0.1	61.3	100.9*
Cc1ccc(C(=O)/C=C\Nc2ccc(C)c(C)c2)cc1	-6.1	-3.1	-8.1	0.3	16.5	55.7*
Cc1cccc(C(c2c(C)nn(-c3ccccc3)c2N)c2c(C)nn(-c3ccccc3)c2N)c1	-6.7	-3.2	11.7	-0.2	67.6	82.8*
COC(=O)C1=C(C)N(Cc2ccco2)C(=O)C1	6.7	2.9	7.3	-0.1	-59.5*	-68.9
O=C(N/N=C/C(Cl)=C/c1ccccc1)c1ccco1	-39.0	-0.5	-6.2	2.2	3.8	53.6*
CCOC(=O)C(c1ccccc1)C(Nc1ccc(F)cc1)c1ccccn1 (centres undefined)	-12.8	2.8	4.6	/	-5.1	15.7
CCCCCCCC(=O)Nc1cc(C(=O)NCCC)ccc1N1CCC2(CC1)CC(c1ccccc1)=NO2	/	0.8	2.7	/	-2.7	-11.0
O=[N+]([O-])c1ccc(-c2csc(N3CCc4ccccc4C3)n2)cc1	-4.9	-0.4	-1.4	-0.1	0.6	-2.1
O=C(NN/C(=N/S(=O)(=O)c1ccc(Cl)cc1)c1ccccc1)c1cccc(Cl)c1	/	-0.2	1.4	/	16.1	51.9*
O=C(NCC1CCCO1)c1sc2ccccc2c1Cl (centres undefined)	19.6	4.2	-5.8	0.2	13.1	33.6
CCS(=O)(=O)c1ccc(N=Nc2ccc(O)c3ncccc23)c(OC)c1	-5.0	3.6	-18.1	-0.5	-59.9*	-56.8
O=C(COC(=O)/C=C/c1cccc(Br)c1)NC1CCCC1	/	/	1.2	/	/	/
Cc1ccc2nc3c(cc2c1)CN(Cc1ccco1)C(=NCC1CCCO1)S3 (centres undefined)	-5.4	-1.0	3.0	-0.4	-7.9	-5.4
Cn1c(COc2ccccc2Br)nc2ccccc21	/	0.6	-2.3	/	49.0	70.4*
CCC(C)[C@H](Nc1nc(-c2ccccc2)nc2c1oc1ccccc12)C(=O)O (some centres undefined)	-1.0	-3.7	-0.4	-0.1	-3.0	-25.6
CCc1ccccc1NC1=NCC(=O)N1C1CCCCC1	2.6	-0.2	-2.8	-0.2	33.5	59.2*
CC1(C)Oc2ccc(C(=O)Nc3ccccc3)cc2N(CC#N)C1=O	/	-0.8	-2.8	/	4.2	23.8
CCN(C(=O)COC(=O)CNC(=O)c1ccc(C)cc1)c1c(N)n(Cc2ccccc2)c(=O)[nH]c1=O	/	/	-7.5	/	/	/
CCOc1ccc(N2CC(C(=O)Nc3ccncc3)CC2=O)cc1 (centres undefined)	/	1.5	-0.3	/	6.9	10.3
O=C(Nc1ccccc1O)c1csc2c1CCCC2	0.0	-1.6	-1.6	-0.1	38.7	92.5*
CN(Cc1ccccc1)C(=O)c1ccc(NC(=O)Cc2cccc(NC(=O)C3CCN(C(=O)C4CCCC4)CC3)c2)cc1	/	/	-3.5	/	/	/
CCOC(=O)NN=C1CN(S(=O)(=O)c2ccc(C)cc2)C1	/	0.9	-2.3	/	0.1	3.3
COc1cccc(NC(=O)CSc2nnc(Cn3cnc([N+](=O)[O-])n3)n2C)c1	10.2	-1.3	-10.7	0.3	-3.2	2.2
COc1ccc(C(=O)N2CCN(c3ncnc4c(-c5ccccc5)nsc34)CC2)cc1	1.9	1.7	-1.4	0.2	-5.4	7.1
O=C(CSc1ccc(Cl)cc1)N1CCN(c2c(Cl)cccc2[N+](=O)[O-])CC1	14.3	3.1	0.7	-0.3	47.0	69.6*
N#C/C(=C\c1ccccc1[N+](=O)[O-])C(=O)NC1CCCCC1	-1.2	-1.7	-4.6	-0.2	-0.7	9.4
CCOC(=O)c1ccc2nc(NC(=O)c3cccs3)sc2c1	-17.6	1.0	-0.5	0.0	20.6	40.0
Cc1cccc(NC(=O)Cc2nc(-c3c[nH]c(C(=O)N4CCCC4)c3)cs2)c1	/	/	4.5	/	/	/
CCN1CCN(C(=O)CCc2nnc3ccc(N4CCN(c5cccc(OC)c5)CC4)nn23)CC1	/	-3.5	-3.2	/	1.7	-2.8
